In experiment [1] the test system is Canis familiaris. Description: Inhibition of acid output in dogs (iv). In kind it is functional. The conditions noted are these: Canis lupus familiaris. The essentials: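 Dogs with gastric fistula under histamine stimulation. The compound is dissolved in aqueous vehicle with 1 equiv of HCl. It is given orally (po), or intravenously (iv) immediately before histamine. Acid secretion is measured over the period of maximum effect, 0-30 min after histamine. ED50 and confidence limits come from analysis of variance over four dose levels, with 3-5 dogs per dose.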

Experiment [2] in a line: Slope value of the compound.
The target of experiment [3] is Histamine H2 receptor (Cavia porcellus) (UniProt P47747). Description: In vitro inhibition of Histamine H2 receptor by measuring its ability to block dimaprit-stimulated chronotropic response of guinea pig atrium strips. In kind it is tissue-based. The following applies: Cardiac atrium.
Experiment [4] concerns Canis familiaris. The experiment is described as follows: Inhibition of acid output in dogs (po). The following applies: Canis lupus familiaris. In kind it is functional. The essentials:
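Dogs with a gastric fistula, stimulated with histamine, were dosed orally with compound solubilized in aqueous vehicle containing 1 equiv of HCl. Gastric secretion was measured over the period of maximum effectiveness (0-30 min after histamine). ED50 and confidence limits came from analysis of variance across four dose levels with 3-5 dogs per dose.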

The target in another experiment is Histamine H2 receptor (Cavia porcellus, UniProt P47747). The experiment is described as follows: In vitro inhibition of Histamine H2 receptor by measuring its ability to block the histamine-stimulated adenylate cyclase of guinea pig hippocampal homogenate. In kind it is tissue-based, Hippocampus.
A short description of experiment [5]: Ratio (po/iv) value of the compound. In kind it is functional.
For experiment [6], the target named is Histamine H2 receptor (Cavia porcellus) (UniProt P47747). The conditions noted are these: Cardiac atrium.

8 compounds from ChEMBL document CHEMBL1122013, “Inhibitors of gastric acid secretion: 3,4-diamino-1,2,5-thiadiazole 1-oxides and 1,1-dioxides as urea equivalents in a series of histamine H2-receptor antagonists” (J Med Chem, 1982) can be followed below.

Values joined by “and” are separate entries in the source; they are usually repeats but may differ in a detail not shown here. Equal entries are not always repeated.

Sequence of Histamine H2 receptor (Cavia porcellus) (P47747 whole entry): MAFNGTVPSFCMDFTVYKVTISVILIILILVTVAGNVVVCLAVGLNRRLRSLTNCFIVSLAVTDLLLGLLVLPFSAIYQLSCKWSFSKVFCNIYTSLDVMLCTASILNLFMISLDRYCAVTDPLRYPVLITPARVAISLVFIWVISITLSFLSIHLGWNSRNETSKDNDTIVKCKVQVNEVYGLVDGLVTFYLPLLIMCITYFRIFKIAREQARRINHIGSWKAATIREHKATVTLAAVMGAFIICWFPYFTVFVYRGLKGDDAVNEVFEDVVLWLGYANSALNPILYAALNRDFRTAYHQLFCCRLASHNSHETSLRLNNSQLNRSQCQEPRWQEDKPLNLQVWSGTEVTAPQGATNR
Sequence of Histamine H2 receptor (P47747 whole entry): as above

By ED50 is commonly meant the dose that gives a 50% effect, or the effect in half of the subjects. High values mean a need for a large dose, low ones an effect at a small dose. For the compound `CN/C(=N\CCSCc1nc[nH]c1C)NC#N` [CIMETIDINE], the ED50 in the experiment with Canis familiaris [1] is 1.84 mg/kg. The Slope in experiment [2] was 0.9 and 0.78.
Consider `Nc1n[s+]([O-])nc1NCCCOc1cccc(CN2CCCCC2)c1` (stereo not given), for which, in experiment [2], the Slope was 1.4 and 1.73.
As to `Cc1[nH]cnc1CSCCNc1n[s+]([O-])nc1N` (stereo not given), the -Log KB in experiment [3] is 5.98. In experiment [2], this compound showed a Slope of 0.85.
By Ki is commonly meant the equilibrium dissociation constant of an inhibitor or competing ligand from its target. As for `CNC(=C[N+](=O)[O-])NCCSCc1ccc(CN(C)C)o1` [RANITIDINE], the ED50 in the experiment on Canis familiaris [1] turned out to be 0.04 mg/kg; in the experiment with Canis familiaris [4], 0.42 mg/kg. In addition, on Histamine H2 receptor, affinity was put at a Ki of 501 nM. In addition, the Slope in experiment [2] is 1.6 and 0.76. Besides, the Ratio in experiment [5] was found to be 14. The compound also displayed a -Log KB in experiment [6] of 7.32.
With `CNc1n[s+]([O-])nc1NCCSCc1ccc(CN(C)C)o1` (stereo not given), the 50% effective dose (ED50) in the experiment on Canis familiaris [1] amounted to 0.05 mg/kg; in the experiment on Canis familiaris [4], 0.3 mg/kg. This compound gave a -Log KB in experiment [3] of 7.85. For the same compound, in experiment [2], the Slope is 1.03. Besides, the Ratio in experiment [5] was determined as 6.
In the case of `CN(C)Cc1ccc(CSCCNc2n[s+]([O-])nc2N)o1` (stereo not given), the Slope in experiment [2] is 1.1 and 0.55.
Turning to `N=C(N)Nc1nc(CSCCNc2n[s+]([O-])nc2N)cs1` (stereo not given), the -Log KB in experiment [3] stood at 8.17. The same compound gave a Slope in experiment [2] of 0.85.
For `CN(C)Cc1ccc(CSCCNC2=NS(=O)(=O)N=C2N)o1`, the Slope in experiment [2] was 1.3 and 0.53.
